From paper PMC9340768 (Journal of Medicinal Chemistry, 2022)

What was measured:
[1] = tested on: human PBMCs cocultured with HT1376; assay: PBMC/HT1376 coculture cytokine secretion assay; assay type: cell-based; settings: anti-CD3 stimulated PBMCs with HT1376
Procedure, shortened: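 Frozen healthy-donor human PBMCs were thawed, washed in PBS with benzonase and resuspended in RPMI with 10% heat-inactivated FBS, HEPES and glutamine. PBMCs (1 × 10^6/mL) were plated with tumor cells (1 × 10^5/mL) at 10:1, stimulated with soluble anti-CD3 OKT3 (100 ng/mL), and given diluted test compound. Incubation was 2 days at 37 °C, 5% CO2. Supernatant IFNγ and IL-2 were measured by Luminex; four-parameter fit, n = 3.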

CD137 [2] = molecular target: T1, CD137 (Homo sapiens, UniProt Q07011+Q96NY8); assay: tumor cell/CD137 reporter coculture assay with other tumor cell lines; assay type: cell-based
T1 sequence (Q07011 24-255): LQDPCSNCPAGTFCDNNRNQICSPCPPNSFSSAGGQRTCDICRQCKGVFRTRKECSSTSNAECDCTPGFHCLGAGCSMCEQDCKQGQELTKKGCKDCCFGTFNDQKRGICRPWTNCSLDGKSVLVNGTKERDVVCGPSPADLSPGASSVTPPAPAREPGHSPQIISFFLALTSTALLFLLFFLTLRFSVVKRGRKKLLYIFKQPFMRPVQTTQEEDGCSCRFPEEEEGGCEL
T1 sequence (Q96NY8 32-510): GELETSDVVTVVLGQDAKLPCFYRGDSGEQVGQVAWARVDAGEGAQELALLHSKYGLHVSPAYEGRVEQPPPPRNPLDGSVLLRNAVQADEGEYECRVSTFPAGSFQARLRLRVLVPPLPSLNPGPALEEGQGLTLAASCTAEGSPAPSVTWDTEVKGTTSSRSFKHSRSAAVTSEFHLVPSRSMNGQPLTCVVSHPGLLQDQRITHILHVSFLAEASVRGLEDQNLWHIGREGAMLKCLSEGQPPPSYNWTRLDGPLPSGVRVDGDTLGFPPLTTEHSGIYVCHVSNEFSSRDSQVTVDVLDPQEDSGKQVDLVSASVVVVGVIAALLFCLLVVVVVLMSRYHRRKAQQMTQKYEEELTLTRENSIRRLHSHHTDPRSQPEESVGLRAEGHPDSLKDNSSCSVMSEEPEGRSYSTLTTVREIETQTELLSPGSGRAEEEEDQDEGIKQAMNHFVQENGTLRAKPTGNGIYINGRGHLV
Procedure, shortened: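 A Jurkat reporter line expressing human CD137 and a CD137-responsive luciferase element was cocultured with 10,000 cells of the indicated tumor line, with or without test compound, for 6 h at 37 °C, 5% CO2. Bio-Glo luciferase reagent was then added and luminescence read. Fold induction was calculated as RLU over background wells without test article.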

CD137 [3] = molecular target: T1, CD137; settings: cited from earlier work
[4] = Pharmacokinetics in Sprague-Dawley rats; settings: rat, in vivo, iv, 2 mg/kg, CL (mL/min/kg), SD rats, 2 mg/kg IV bolus
CD137 [5] = molecular target: T1, CD137; assay: HT1376/CD137 reporter coculture assay; assay type: cell-based; settings: BCY10000 relative to BCY8854
human CD137 = human CD137 (Homo sapiens, UniProt Q07011); assay: SPR binding to human CD137

## CCCC[C@@H]1NC(=O)[C@H](Cc2ccc(O)cc2)NC(=O)[C@@H]2CCCN2C(=O)[C@H](CC(=O)O)NC(=O)[C@H](C)NC(=O)[C@H](Cc2ccccc2)NC(=O)[C@@H]2CSCCC(=O)N3CN(CN(C3)C(=O)CCSC[C@@H](C(=O)N[C@@H](CNC(=O)CCOCCOCCOCCOCCOCCOCCOCCOCCOCCOCCOCCOCCn3cc(CCC(=O)NCCC(=O)N(C)CC(=O)N(C)CC(=O)N(C)CC(=O)N(C)CC(=O)N(C)CC(=O)N(C)CC(=O)N(C)CC(=O)N(C)CC(=O)N(C)CC(=O)N(C)CC(=O)N[C@H]4CSCCC(=O)N5CN6CN(C5)C(=O)CCSC[C@H](NC(=O)[C@@H](CC(=O)O)NC(=O)[C@H](Cc5cccc7ccccc57)NC(=O)[C@@H]5CCCN5C4=O)C(=O)N[C@@H](CCSC)C(=O)N[C@@H](CCCCNC(=N)N)C(=O)N[C@@H](CC(=O)O)C(=O)N[C@@H](Cc4c[nH]c5ccccc45)C(=O)N[C@@H](CO)C(=O)N[C@@H]([C@@H](C)O)C(=O)N4CCC[C@H]4C(=O)N4C[C@H](O)C[C@H]4C(=O)N[C@@H](Cc4c[nH]c5ccccc45)C(=O)N[C@H](C(N)=O)CSCCC6=O)nn3)C(N)=O)NC1=O)C(=O)CCSC[C@H](NC(=O)[C@H](C)NC(C)=O)C(=O)N[C@@H]([C@@H](C)CC)C(=O)N[C@@H](CCC(=O)O)C(=O)N[C@@H](CCC(=O)O)C(=O)NCC(=O)N[C@@H](CCC(N)=O)C(=O)N[C@@H](Cc1ccc(O)cc1)C(=O)N2 [BCY8854]
[1]
  secretion of proinflammatory cytokines IFNγ and IL-2: dose-dependent increase
CD137 [2]; 6 h treatment, Jurkat CD137 reporter
  CD137 agonism in coculture with MC38-Nectin-4 or parental MC38: dose-dependent agonism of CD137 was observed only in the presence of the Nectin-4-expressing MC38 clone
CD137 [2]; tumor cell/CD137 reporter coculture
  concentration above which agonism is reduced (hook effect): above 300 nM
CD137 [3]
  CD137 agonism in coculture with Nectin-4 null PC3: not with a Nectin-4 null PC3 cell line
CD137 [3]; tumor lines endogenously expressing Nectin-4
  CD137 agonism in coculture with HT1376 and NCI-H292: CD137 agonism was also observed

## CCCC[C@@H]1NC(=O)[C@H](Cc2ccc(O)cc2)NC(=O)[C@@H]2CCCN2C(=O)[C@H](CC(=O)O)NC(=O)[C@H](C)NC(=O)[C@H](Cc2ccccc2)NC(=O)[C@@H]2CSCCC(=O)N3CN(CN(C3)C(=O)CCSC[C@@H](C(=O)N[C@@H](CNC(=O)CCOCCOCCOCCOCCOCCOCCOCCOCCOCCOCCOCCOCCn3cc(CCC(=O)NCCC(=O)N(C)CC(=O)N(C)CC(=O)N(C)CC(=O)N(C)CC(=O)N(C)CC(=O)N(C)CC(=O)N(C)CC(=O)N(C)CC(=O)N(C)CC(=O)N(C)CC(=O)N[C@H]4CSCCC(=O)N5CN6CN(C5)C(=O)CCSC[C@H](NC(=O)[C@@H](CC(=O)O)NC(=O)[C@H](Cc5cccc7ccccc57)NC(=O)[C@@H]5CCCN5C4=O)C(=O)N[C@@H](CCSC)C(=O)N[C@@H](CCCCNC(=N)N)C(=O)N[C@@H](CC(=O)O)C(=O)N[C@@H](Cc4c[nH]c5ccccc45)C(=O)N[C@@H](CO)C(=O)N[C@@H]([C@@H](C)O)C(=O)N4CCC[C@H]4C(=O)N4C[C@H](O)C[C@H]4C(=O)N[C@@H](Cc4c[nH]c5ccccc45)C(=O)N[C@H](C(N)=O)CSCCC6=O)nn3)C(N)=O)NC1=O)C(=O)CCSC[C@H](NC(C)=O)C(=O)N[C@@H](CC(C)(C)C)C(=O)N1CCC[C@H]1C(=O)N[C@@H](CCC(=O)O)C(=O)N[C@H](C)C(=O)N1CCC[C@H]1C(=O)N[C@@H](Cc1ccc(O)cc1)C(=O)N2 [BCY10000]
[1]
  secretion of proinflammatory cytokines IFNγ and IL-2: dose-dependent increase
[4]
  clearance: 1.14 L/h/kg
CD137 [5]
  improvement of Emax: 1.5 fold
  improvement of in vitro potency (EC50): fourfold

## CCCC[C@@H]1NC(=O)[C@H](Cc2ccc(O)cc2)NC(=O)[C@@H]2CCCN2C(=O)[C@H](CC(N)=O)NC(=O)[C@H](C)NC(=O)[C@H](Cc2ccccc2)NC(=O)[C@@H]2CSCCC(=O)N3CN(CN(C3)C(=O)CCSC[C@H](NC(C)=O)C(=O)N[C@@H](CC(C)(C)C)C(=O)N3CCC[C@H]3C(=O)N[C@@H](CCC(=O)O)C(=O)N[C@H](CCCCNC(=O)CCc3cn(CCOCCOCCOCCN(CCOCCOCCOCCC(=O)N[C@H]4CSCCC(=O)N5CN6CN(C5)C(=O)CCSC[C@H](NC(=O)[C@@H](CC(=O)O)NC(=O)[C@H](Cc5cccc7ccccc57)NC(=O)[C@@H]5CCCN5C4=O)C(=O)N[C@@H](CCSC)C(=O)N[C@@H](CCCCNC(=N)N)C(=O)N[C@@H](CC(=O)O)C(=O)N[C@@H](Cc4c[nH]c5ccccc45)C(=O)N[C@@H](CO)C(=O)N[C@@H]([C@@H](C)O)C(=O)N4CCC[C@H]4C(=O)N4C[C@H](O)C[C@H]4C(=O)N[C@@H](Cc4c[nH]c5ccccc45)C(=O)N[C@H](C(N)=O)CSCCC6=O)CCOCCOCCOCCn4cc(CCC(=O)NCCCC[C@H]5NC(=O)[C@H](CCC(=O)O)NC(=O)[C@@H]6CCCN6C(=O)[C@H](CC(C)(C)C)NC(=O)[C@@H](NC(C)=O)CSCCC(=O)N6CN7CN(C6)C(=O)CCSC[C@H](NC(=O)[C@H](Cc6ccc(O)cc6)NC(=O)[C@@H]6CCCN6C5=O)C(=O)N[C@@H](Cc5ccccc5)C(=O)N[C@@H](C)C(=O)N[C@@H](CC(N)=O)C(=O)N5CCC[C@H]5C(=O)N[C@@H](Cc5ccc(O)cc5)C(=O)N[C@@H](CCCC)C(=O)N[C@H](C(N)=O)CSCCC7=O)nn4)nn3)C(=O)N3CCC[C@H]3C(=O)N[C@@H](Cc3ccc(O)cc3)C(=O)N2)C(=O)CCSC[C@@H](C(N)=O)NC1=O [BCY12486]
Human CD137
  Kd: ~8 nM

## CCCC[C@@H]1NC(=O)[C@H](Cc2ccc(O)cc2)NC(=O)[C@@H]2CCCN2C(=O)[C@H](CCC(=O)O)NC(=O)[C@H](C)NC(=O)[C@H](Cc2ccccc2)NC(=O)[C@@H]2CSCCC(=O)N3CN(CN(C3)C(=O)CCSC[C@H](NC(C)=O)C(=O)N[C@@H](CC(C)(C)C)C(=O)N3CCC[C@H]3C(=O)N[C@@H](CCC(=O)O)C(=O)N[C@H](CCCCNC(=O)CCc3cn(CCOCCOCCOCCN(CCOCCOCCOCCC(=O)N[C@H]4CSCCC(=O)N5CN6CN(C5)C(=O)CCSC[C@H](NC(=O)[C@@H](CC(=O)O)NC(=O)[C@H](Cc5cccc7ccccc57)NC(=O)[C@@H]5CCCN5C4=O)C(=O)N[C@@H](CCSC)C(=O)N[C@@H](CCCCNC(=N)N)C(=O)N[C@@H](CC(=O)O)C(=O)N[C@@H](Cc4c[nH]c5ccccc45)C(=O)N[C@@H](CO)C(=O)N[C@@H]([C@@H](C)O)C(=O)N4CCC[C@H]4C(=O)N4C[C@H](O)C[C@H]4C(=O)N[C@@H](Cc4c[nH]c5ccccc45)C(=O)N[C@H](C(N)=O)CSCCC6=O)CCOCCOCCOCCn4cc(CCC(=O)NCCCC[C@H]5NC(=O)[C@H](CCC(=O)O)NC(=O)[C@@H]6CCCN6C(=O)[C@H](CC(C)(C)C)NC(=O)[C@@H](NC(C)=O)CSCCC(=O)N6CN7CN(C6)C(=O)CCSC[C@H](NC(=O)[C@H](Cc6ccc(O)cc6)NC(=O)[C@@H]6CCCN6C5=O)C(=O)N[C@@H](Cc5ccccc5)C(=O)N[C@@H](C)C(=O)N[C@@H](CCC(=O)O)C(=O)N5CCC[C@H]5C(=O)N[C@@H](Cc5ccc(O)cc5)C(=O)N[C@@H](CCCC)C(=O)N[C@H](C(N)=O)CSCCC7=O)nn4)nn3)C(=O)N3CCC[C@H]3C(=O)N[C@@H](Cc3ccc(O)cc3)C(=O)N2)C(=O)CCSC[C@@H](C(N)=O)NC1=O [BCY12487]
Human CD137
  Kd: ~8 nM

## CCCC[C@@H]1NC(=O)[C@H](Cc2ccc(O)cc2)NC(=O)[C@@H]2CCCN2C(=O)[C@H](CC(=O)O)NC(=O)[C@H](C)NC(=O)[C@H](Cc2ccccc2)NC(=O)[C@@H]2CSCCC(=O)N3CN(CN(C3)C(=O)CCSC[C@@H](C(=O)N[C@@H](C)C(N)=O)NC1=O)C(=O)CCSC[C@H](NC(C)=O)C(=O)N[C@@H](CC(C)(C)C)C(=O)N1CCC[C@H]1C(=O)N[C@@H](CCC(=O)O)C(=O)N[C@H](CCCCNC(=O)CCc1cn(CCOCCOCCOCCN(CCOCCOCCOCCC(=O)N[C@H]3CSCCC(=O)N4CN5CN(C4)C(=O)CCSC[C@H](NC(=O)[C@@H](CC(=O)O)NC(=O)[C@H](Cc4cccc6ccccc46)NC(=O)[C@@H]4CCCN4C3=O)C(=O)N[C@@H](CCSC)C(=O)N[C@@H](CCCCNC(=N)N)C(=O)N[C@@H](CC(=O)O)C(=O)N[C@H](Cc3c[nH]c4ccccc34)C(=O)N[C@@H](CO)C(=O)N[C@@H]([C@@H](C)O)C(=O)N3CCC[C@H]3C(=O)N3C[C@H](O)C[C@H]3C(=O)N[C@H](Cc3c[nH]c4ccccc34)C(=O)N[C@H](C(N)=O)CSCCC5=O)CCOCCOCCOCCn3cc(CCC(=O)NCCCC[C@H]4NC(=O)[C@H](CCC(=O)O)NC(=O)[C@@H]5CCCN5C(=O)[C@H](CC(C)(C)C)NC(=O)[C@@H](NC(C)=O)CSCCC(=O)N5CN6CN(C5)C(=O)CCSC[C@H](NC(=O)[C@H](Cc5ccc(O)cc5)NC(=O)[C@@H]5CCCN5C4=O)C(=O)N[C@@H](Cc4ccccc4)C(=O)N[C@@H](C)C(=O)N[C@@H](CC(=O)O)C(=O)N4CCC[C@H]4C(=O)N[C@@H](Cc4ccc(O)cc4)C(=O)N[C@@H](CCCC)C(=O)N[C@H](C(=O)N[C@@H](C)C(N)=O)CSCCC6=O)nn3)nn1)C(=O)N1CCC[C@H]1C(=O)N[C@@H](Cc1ccc(O)cc1)C(=O)N2 [BCY13144]
[1]
  secretion of proinflammatory cytokines IFNγ and IL-2: No IL-2 or IFNγ secretion was observed
